# Measurements pooled from the literature.
# Lines come from different studies, so protocols differ.
# Observed: cell growth or viability
Compound,cell line,test,setting,quantity,result
O=C1CCC(N2C(=O)c3cccc4c(Cc5cnn(C6CCN(C(=O)C7(O)CCC7)CC6)c5)ccc2c34)C(=O)N1 (centres unmarked),NCI-H929,,,IC50,7e-06 µM
Fc1ccc2c(-c3nc(Cc4ccccc4)cs3)nn(Cc3ccc(Cl)cc3Cl)c2c1,HCT-116,,48 h,IC50,67.6 µM
O=C1[O][Pt]2([NH][C@@H]3CCCC[C@H]3[NH]2)[O]C1=O,HCT-116,MTT,,IC50,0.8 µM
O=C(Nc1ccc(Cl)cc1)Nc1cccc(-c2cn(Cc3ccc(Br)cc3)nn2)c1,PC-9,CCK-8,"50 µM, 72 h",viability,128%
N.N.[Cl][Pt][Cl],HCT-116,MTT,72 h,IC50,8.2 µM
N.N.[Cl][Pt][Cl],HCT-116,MTT,48 h,IC50,13.3 µM
S=P1(C2CCCCC2)CCCCC1,HCT-116,MTT,72 h,IC50,> 100 µM
N.N.[Cl][Pt][Cl],WSUDLCL2,ATP luminescence,"10 µM, 72 h",inhibition,100%
N.N.[Cl][Pt][Cl],HCT-116,MTT,24 h,IC50,255 µM
N.N.[Cl][Pt][Cl],SK-OV-3,MTT,72 h,IC50,43.8 µM
C#CCn1c(C(=O)/C=C/c2ccc(F)cc2)nc2ccccc21,HCT-116,LDH,48 h,IC50,6.51 µM
